Source: ChEMBL document CHEMBL4325893, “Synthesis and antibacterial profiles of targeted triclosan derivatives” (2019)
Values after ≈ are worked out from the molar mass of the structure shown.

How the values were obtained:
[1] = test system: Aeromonas hydrophila; assay: Antibacterial activity against Aeromonas hydrophila OCC 778 after 18 hrs; type: functional; conditions: OCC 778, 18 h
Summary of the method: (§1)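 Broth microdilution in Nutrient Broth No. 2; stocks in ethanol diluted to 0.01–128 µg/ml (triclosan) or 0.25–256 µg/ml (glycosides). Overnight 37 °C NB2 cultures diluted 1 in 10^4 in saline and added to the dilutions. Incubation at 37 °C with agitation, OD read every 15 min; MIC is the lowest concentration preventing any OD rise after 18 h.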

[2] = test system: Citrobacter freundii; assay: Antibacterial activity against Citrobacter freundii OCC 851 after 18 hrs; type: functional; conditions: OCC 851, 18 h; summary of the method: as §1
[3] = test system: Cronobacter sakazakii; assay: Antibacterial activity against Cronobacter sakazakii 29544 after 18 hrs; type: functional; conditions: Cronobacter sakazakii, 29544, 18 h; summary of the method: as §1
[4] = test system: Klebsiella aerogenes; assay: Antibacterial activity against Enterobacter aerogenes ATCC 13048 after 18 hrs; type: functional; conditions: ATCC 13048, 18 h; summary of the method: as §1
[5] = Antibacterial activity against Enterobacter cloacae ATCC 13047 after 18 hrs; type: functional, Enterobacter cloacae subsp. cloacae; conditions: ATCC 13047, 18 h; summary of the method: as §1
[6] = test system: Escherichia coli; assay: Antibacterial activity against Escherichia coli ATCC 8739 after 18 hrs; type: functional; conditions: ATCC 8739, 18 h; summary of the method: as §1
[7] = test system: Escherichia coli; assay: Antibacterial activity against Escherichia coli ATCC 10536 after 18 hrs; type: functional; conditions: ATCC 10536, 18 h; summary of the method: as §1
[8] = test system: Escherichia coli; assay: Antibacterial activity against Escherichia coli ATCC 11775 after 18 hrs; type: functional; summary of the method: as §1
[9] = test system: Escherichia coli; assay: Antibacterial activity against Escherichia coli ATCC 25922 after 18 hrs; type: functional; conditions: ATCC 25922, 18 h; summary of the method: as §1
[10] = test system: Escherichia coli; assay: Antibacterial activity against Escherichia coli ATCC 35218 after 18 hrs; type: functional; conditions: ATCC 35218, 18 h; summary of the method: as §1
[11] = test system: Escherichia coli; assay: Antibacterial activity against Escherichia coli 700728 after 18 hrs; type: functional; conditions: Escherichia coli, 700728, 18 h; summary of the method: as §1
[12] = test system: Escherichia coli; assay: Antibacterial activity against Escherichia coli NCTC 13216 after 18 hrs; type: functional; conditions: NCTC 13216, 18 h; summary of the method: as §1
[13] = test system: Escherichia coli; assay: Antibacterial activity against Escherichia coli OCC 122 after 18 hrs; type: functional; conditions: OCC 122, 18 h; summary of the method: as §1
[14] = test system: Escherichia hermannii; assay: Antibacterial activity against Escherichia hermannii 33650 after 18 hrs; type: functional; conditions: Atlantibacter hermannii, 33650, 18 h; summary of the method: as §1
[15] = test system: Hafnia alvei; assay: Antibacterial activity against Hafnia alvei 13337 after 18 hrs; type: functional; conditions: Hafnia alvei, 13337, 18 h; summary of the method: as §1
[16] = test system: Klebsiella aerogenes; assay: Antibacterial activity against Klebsiella aerogenes NCTC 8167 after 18 hrs; type: functional; conditions: NCTC 8167, 18 h; summary of the method: as §1
[17] = test system: Klebsiella pneumoniae; assay: Antibacterial activity against Klebsiella pneumoniae ATCC 10031 after 18 hrs; type: functional; conditions: ATCC 10031, 18 h; summary of the method: as §1
[18] = test system: Proteus mirabilis; assay: Antibacterial activity against Proteus mirabilis ATCC 12453 after 18 hrs; type: functional; conditions: ATCC 12453, 18 h; summary of the method: as §1
[19] = test system: Proteus vulgaris; assay: Antibacterial activity against Proteus vulgaris OCC 195 after 18 hrs; type: functional; conditions: OCC 195, 18 h; summary of the method: as §1
[20] = test system: Pseudomonas aeruginosa; assay: Antibacterial activity against Pseudomonas aeruginosa ATCC 27853 after 18 hrs; type: functional; conditions: ATCC 27853, 18 h; summary of the method: as §1
[21] = test system: Klebsiella pneumoniae; assay: Antibacterial activity against Klebsiella pneumoniae ATCC 13883 after 18 hrs; type: functional; conditions: ATCC 13883, 18 h; summary of the method: as §1
[22] = test system: Citrobacter freundii; assay: Antibacterial activity against Citrobacter freundii 8090 after 18 hrs; type: functional; conditions: Citrobacter freundii, 8090, 18 h; summary of the method: as §1
[23] = test system: Serratia marcescens; assay: Antibacterial activity against Serratia marcescens OCC 217 after 18 hrs; type: functional; conditions: OCC 217, 18 h; summary of the method: as §1
[24] = test system: Bacillus cereus; assay: Antibacterial activity against Bacillus cereus ATCC 14579 after 18 hrs; type: functional; conditions: ATCC 14579, 18 h; summary of the method: as §1
[25] = test system: Bacillus subtilis; assay: Antibacterial activity against Bacillus subtilis NCTC 10073 after 18 hrs; type: functional; conditions: NCTC 10073, 18 h; summary of the method: as §1
[26] = test system: Enterococcus faecalis; assay: Antibacterial activity against Enterococcus faecalis ATCC 29212 after 18 hrs; type: functional; conditions: ATCC 29212, 18 h; summary of the method: as §1
[27] = test system: Enterococcus faecalis; assay: Antibacterial activity against Enterococcus faecalis ATCC 33186 after 18 hrs; type: functional; conditions: ATCC 33186, 18 h; summary of the method: as §1
[28] = test system: Enterococcus faecium; assay: Antibacterial activity against Enterococcus faecium ATCC 19434 after 18 hrs; type: functional; conditions: ATCC 19434, 18 h; summary of the method: as §1

## Oc1cc(Cl)ccc1Oc1ccc(Cl)cc1Cl [TRICLOSAN]
[1]
  MIC: 8 µg/mL (≈ 27.6 µM)
[2]
  MIC: 0.5 µg/mL (≈ 1.73 µM)
[3]
  MIC: 0.5 µg/mL (≈ 1.73 µM)
[4]
  MIC: 0.5 µg/mL (≈ 1.73 µM)
[5]
  MIC: 0.5 µg/mL (≈ 1.73 µM)
[6]
  MIC: 0.1 to 0.5 µg/mL (≈ 0.345 to 1.73 µM)
[7]
  MIC: 0.1 to 0.5 µg/mL (≈ 0.345 to 1.73 µM)
[8]
  MIC: 0.1 to 0.5 µg/mL (≈ 0.345 to 1.73 µM)
[9]
  MIC: 0.1 to 0.5 µg/mL (≈ 0.345 to 1.73 µM)
[10]
  MIC: 0.1 to 0.5 µg/mL (≈ 0.345 to 1.73 µM)
[11]
  MIC: 0.1 to 0.5 µg/mL (≈ 0.345 to 1.73 µM)
[12]
  MIC: 0.1 to 0.5 µg/mL (≈ 0.345 to 1.73 µM)
[13]
  MIC: 0.1 to 0.5 µg/mL (≈ 0.345 to 1.73 µM)
[14]
  MIC: 0.5 µg/mL (≈ 1.73 µM)
[15]
  MIC: 0.1 µg/mL (≈ 0.345 µM)
[16]
  MIC: 0.5 µg/mL (≈ 1.73 µM)
[17]
  MIC: 0.1 µg/mL (≈ 0.345 µM)
[18]
  MIC: 0.5 µg/mL (≈ 1.73 µM)
[19]
  MIC: 0.5 µg/mL (≈ 1.73 µM)
[20]
  MIC: 32 µg/mL (≈ 111 µM)
[21]
  MIC: 0.1 µg/mL (≈ 0.345 µM)
[22]
  MIC: 0.5 µg/mL (≈ 1.73 µM)
[23]
  MIC: 64 µg/mL (≈ 221 µM)
[24]
  MIC: 2 µg/mL (≈ 6.91 µM)
[25]
  MIC: 1 µg/mL (≈ 3.45 µM)
[26]
  MIC: 8 µg/mL (≈ 27.6 µM)
[27]
  MIC: 8 µg/mL (≈ 27.6 µM)
[28]
  MIC: 4 µg/mL (≈ 13.8 µM)
